Screening results from PubChem.
Exocytosis inh – lytic granule exocytosis inhibition; TALL-104 LAMP-1 surface exposure, flow cytometry; cells stimulated with thapsigargin and PMA; AID 651702; 360,000 tested, 0.66% active; inhibition, % at 10 µM;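 active = inhibition above about 55%, limit read from the data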
hiPSC survival – hiPSC single-cell survival enhancement. survival enhancement, % at 20 µM. 360,000 tested, 0.044% active. ATPlite luminescence; 100% = ROCK inhibitor wells, 0% = DMSO; in the data active = survival enhancement above about 18%;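 note: cells exposed to compounds for 16 hours before the ATP read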
Apaf-1 inh – human Apaf-1 inhibition; O14727; reconstituted apoptosome caspase-3 activity, DEVD-Rh110 fluorescence; inhibition, % at 20 µM; 330,000 tested, 0.71% active; AID 489030; active = inhibition of at least 40% at 20 µM;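 note: plate controls were DMSO wells for no effect and DEVD-CHO caspase inhibitor wells for full effect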
Target sequence (O14727 whole entry, looked up): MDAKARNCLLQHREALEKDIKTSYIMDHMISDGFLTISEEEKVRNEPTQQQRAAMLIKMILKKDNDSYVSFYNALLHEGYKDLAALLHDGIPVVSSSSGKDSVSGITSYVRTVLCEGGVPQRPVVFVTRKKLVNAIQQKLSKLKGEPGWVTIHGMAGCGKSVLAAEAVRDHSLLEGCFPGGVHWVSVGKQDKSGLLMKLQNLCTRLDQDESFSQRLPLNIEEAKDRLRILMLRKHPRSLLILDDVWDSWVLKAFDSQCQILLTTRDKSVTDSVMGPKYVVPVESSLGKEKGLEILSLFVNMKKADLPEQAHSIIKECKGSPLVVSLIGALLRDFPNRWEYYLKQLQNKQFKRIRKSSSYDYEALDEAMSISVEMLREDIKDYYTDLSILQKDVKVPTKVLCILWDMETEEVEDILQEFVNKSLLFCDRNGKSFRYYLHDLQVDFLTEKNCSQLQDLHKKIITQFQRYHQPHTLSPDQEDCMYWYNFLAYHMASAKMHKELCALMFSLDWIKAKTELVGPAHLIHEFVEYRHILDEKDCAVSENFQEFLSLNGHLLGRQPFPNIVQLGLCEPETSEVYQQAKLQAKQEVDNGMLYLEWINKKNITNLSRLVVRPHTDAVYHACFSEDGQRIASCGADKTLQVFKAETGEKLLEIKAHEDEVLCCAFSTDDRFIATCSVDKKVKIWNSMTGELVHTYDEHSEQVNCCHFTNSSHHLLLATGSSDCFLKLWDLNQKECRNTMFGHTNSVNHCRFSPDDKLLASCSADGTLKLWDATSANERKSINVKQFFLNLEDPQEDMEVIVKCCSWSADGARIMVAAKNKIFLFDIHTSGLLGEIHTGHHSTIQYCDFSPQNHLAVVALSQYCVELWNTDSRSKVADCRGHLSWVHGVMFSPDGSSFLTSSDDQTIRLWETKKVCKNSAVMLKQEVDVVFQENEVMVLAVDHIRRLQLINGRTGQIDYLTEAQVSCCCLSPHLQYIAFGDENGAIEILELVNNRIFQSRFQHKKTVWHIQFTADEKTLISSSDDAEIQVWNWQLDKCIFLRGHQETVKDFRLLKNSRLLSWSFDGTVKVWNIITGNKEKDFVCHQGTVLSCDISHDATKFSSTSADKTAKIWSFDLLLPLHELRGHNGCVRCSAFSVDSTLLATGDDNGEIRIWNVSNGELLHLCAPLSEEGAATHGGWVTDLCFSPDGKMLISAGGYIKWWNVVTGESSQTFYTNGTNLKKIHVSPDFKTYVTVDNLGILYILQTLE
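System – cell-free apoptosome with Apaf-1, procaspase-3 and caspase-9 · Buffer or medium – pH 7.5 Hepes buffer with CHAPS, BSA, DTT · Also added – cytochrome c with DEVD-Rh110 · Times – 30 min compound preincubation, 50 min activation, room temperature · Technique – Rh110 fluorescence intensity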
beta cell repl – induces beta-cell replication in MIN6 cells. MIN6 cells proliferation, ATPlite luminescence, 48 h; cells starved in 0.2% serum; 100% = growth in 10% serum. proliferation, % at 10 µM. 330,000 tested, 0.29% active;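 active = compounds whose signal lies at least 3.5 SD above the mean of all wells on their plate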;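 note: 0% = DMSO-treated cells in low-serum medium and 100% = 10% serum control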
UBC13 inh – blocks human UBC13 polyubiquitin chain formation. TR-FRET. inhibition, % at 20 µM. 330,000 tested, 0.47% active. AID 485273; in the data active = inhibition above about 45%, passing the limit was not always enough
MPTP block – permeability transition pore inhibition; inhibition, % at 10 µM; 360,000 tested, 1.4% active; AID 602449; isolated mouse mitochondria, Ca2+ swelling absorbance, 30 min;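 active = inhibition of 50% or more, scaled per plate between neutral and stimulator controls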;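 note: 0% = DMSO wells given calcium and 100% = 1 mM EGTA wells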
Rh123 counter – membrane potential counter-screen of mitochondrial pore inhibitors; shares compounds with MPTP block; isolated mitochondria, Rhodamine 123 fluorescence; inhibition, % at 10 µM; 5,000 tested, 78% active; AID 624504; in the data active = inhibition above about 22%;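 note: 0% = DMSO vehicle and 100% = positive control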
MPTP swell DR – dose response confirmation of mitochondrial permeability transition pore inhibitors. IC50, µM. AID 651561. 780 tested, 58% active. isolated mitochondria swelling, absorbance. shares compounds with MPTP block; in the data active = IC50 below about 20 µM
MPTP counter DR – active in counter-screen for permeability transition pore inhibitors | shares compounds with MPTP block | IC50, µM | isolated mitochondria counterscreen, fluorescence read-out | 780 tested, 49% active; in the data active = IC50 below about 80 µM
Active calls of the source: *; i = inactive; . = no result given. In the library only some 3% were active in any assay of this set; here they are far more common.

SMILES | Exocytosis inh | hiPSC survival | Apaf-1 inh | beta cell repl | UBC13 inh | MPTP block | Rh123 counter | others
Cc1c(C(=O)Nc2nnc(C(F)(F)F)s2)oc2ccccc12 | -2 | -1 | 5 | -6 | -1 | 67* | 9 | MPTP swell DR=6.5*;MPTP counter DR=<2.5*
N#C/C(=N\Nc1ccc(Cl)cc1)C(=O)c1ccccc1 | 4 | -1 | -4 | -5 | -8 | 96* | 83*
O=C(Nc1ccc(Cl)cc1)Nc1nc(-c2sccc2Br)cs1 | 1 | 6 | -16 | -2 | 4 | 41 | .
CN(Cc1cn(C)nc1-c1ccc(Oc2ccccc2)cc1)Cc1cnc2ccccn12 | 22 | 0 | 6 | -6 | 10 | 69* | 57*
Cc1csc(SCC(=O)c2c(N)n(CC(C)C)c(=O)n(C)c2=O)n1 | -1 | 1 | -22 | 0 | 6 | 51* | 15 | MPTP swell DR=i;MPTP counter DR=5.8*
COC(=O)C[C@H]1C=C[C@H](NC(=O)C2CCOCC2)[C@@H](CO)O1 | 0 | . | . | . | . | 0 | .
CN(C)Cc1nc2ccccc2c(=O)n1Cc1nc(-c2cccc([N+](=O)[O-])c2)cs1 | 1 | 1 | 2 | -5 | 0 | 0 | .
CCN(C(=O)COC(=O)c1ccc(O)cc1O)c1c(N)n(Cc2ccccc2)c(=O)[nH]c1=O | 2 | 0 | -9 | 5 | 12 | -1 | .
O=C(/C=C/c1cccc([N+](=O)[O-])c1)NCCSCc1cccc(Cl)c1 | -2 | -1 | 15 | -3 | 10 | 63* | 56*
COc1ccc(CNCCc2ccccc2)cc1OCC(N)=O | -5 | 5 | 10 | 0 | -5 | -2 | .
Cc1ccc(NC(=O)CSc2nc3ncc(Cl)cc3[nH]2)c(C)c1 | -8 | 1 | -5 | 3 | -13 | 1 | .
COc1ccc(OCCn2c(C)nc3ccccc32)cc1 | 5 | -3 | . | . | . | 1 | .
CC(=O)Nc1cc(-c2cccc(F)c2)cn2c(-c3ccccc3)cnc12 | 48 | 3 | . | . | . | 2 | .
COc1ccc(S(=O)(=O)O/N=C2\CCSc3ccc(C)cc32)cc1 | 1 | 0 | 7 | -2 | -6 | 59* | 37*
O=c1ccc(-c2ccccc2)nn1Cc1ccc(Cl)cc1 | 1 | 0 | . | . | . | 0 | .
Cc1ccc(OCC(=O)N/N=C/c2cccc3cccnc23)cc1 | -7 | 0 | 9 | -3 | -1 | 0 | .
CCCc1nc(SCC(=O)N2CCC(Cc3ccccc3)CC2)c2c(=O)n(C)c(=O)n(C)c2n1 | -2 | 0 | 28 | -7 | 12 | 52* | -7
S=C(NCc1ccc(Cl)cc1Cl)Nc1ccccc1 | 3 | -2 | 7 | -6 | 12 | 95* | 95*
O=c1c2ccccc2oc2ccc(C#CC3(O)CCCCC3)cc12 | -1 | -3 | 27 | -8 | 16 | 0 | .
O=C(Nc1ccc(S(=O)(=O)N2CCOCC2)cc1)c1cc(-c2cc(Cl)ccc2O)n[nH]1 | 6 | -1 | 0 | -7 | 9 | 75* | 61*
CCCCn1c(/N=C/c2ccc3c(c2)OCO3)nc2ccccc21 | -3 | 2 | 2 | -1 | -4 | -1 | .
Cc1ccc2c(c1)c1c3n2CCN(C(=O)CN2CCN(C)CC2)C3CCC1 (configuration not stated) | 3 | -1 | 13 | -6 | 8 | 75* | -8 | MPTP swell DR=20*;MPTP counter DR=>80
Cc1ccc(NC(=O)CSc2ccccc2NC(=O)c2cccc(Cl)c2)cc1Cl | -3 | 2 | -1 | -4 | -7 | 80* | -5 | MPTP swell DR=>100;MPTP counter DR=6.3*
COc1ccccc1CN(C)C(=O)c1cccc(S(=O)(=O)N2CCc3ccccc3C2)c1 | 4 | 0 | 11 | -1 | 1 | 0 | .
N#C/C(=C(/O)c1ccc([N+](=O)[O-])s1)c1nc2ccccc2[nH]1 | 19 | -1 | -10 | -6 | -55 | 85* | 81*
SMILES | Exocytosis inh | hiPSC survival | Apaf-1 inh | beta cell repl | UBC13 inh | MPTP block | Rh123 counter | others
c1ccc(CN2CCC(Nc3nc(-c4ccccc4)nc4ccccc34)CC2)cc1 | 7 | 1 | 30 | -4 | 36 | 106* | -5
COc1cc(Cl)c(C)cc1NC(=O)c1ccc(NS(=O)(=O)c2ccc(F)c(F)c2)cc1 | 8 | 1 | 4 | -6 | -4 | 51* | 60*
O=C(CN1C(=O)NC2(CCCCCC2)C1=O)Nc1ccccc1[N+](=O)[O-] | -5 | 4 | 3 | -3 | 7 | -2 | .
CCN(CC)S(=O)(=O)c1ccc(Cl)c(C(=O)Nc2ccc(Cl)cc2[N+](=O)[O-])c1 | -2 | 2 | 11 | 0 | 8 | 91* | 92*
CCN(CC)c1ccc(NC(=O)c2c(C)noc2C)cc1 | 0 | 0 | -4 | 5 | -17 | 2 | .
Nc1cccc(C(=O)OCC(=O)Nc2cccc3c2C(=O)c2ccccc2C3=O)c1 | 0 | 2 | 5 | -1 | -22 | 0 | .
Cc1cccc(C(=O)NC(=S)NNC(=O)c2ccc(Cl)cc2)c1 | 16 | 1 | . | . | . | 95* | 19
CC(OC(=O)CNC(=O)c1ccc(F)cc1)C(=O)Nc1ccc(S(=O)(=O)N2CCOCC2)cc1 (configuration not stated) | 4 | 0 | 1 | 1 | -4 | -2 | .
COc1ccc2nc(N3C(=O)/C(=C/c4ccc(Cl)cc4)NC3=S)sc2c1 | -2 | 0 | . | . | . | 95* | 3
O=C(NCCc1ccccc1)Nc1ccc(Cl)cc1 | -1 | 4 | 9 | 0 | -6 | 76* | 72*
O=C(c1cccc(S(=O)(=O)N2CCN(c3ccc(F)cc3)CC2)c1)N1CCCC(C(F)(F)F)C1 (configuration not stated) | -5 | -1 | 18 | -8 | 1 | 73* | 85*
COC(=O)c1ccc(S(=O)(=O)NCc2ccc(S(N)(=O)=O)cc2)n1C | -1 | 0 | -23 | -3 | 3 | 4 | .
CCSc1nnc(SCC(=O)c2c(N)n(C)c(=O)n(C)c2=O)s1 | 1 | 0 | -3 | -4 | -3 | 2 | .
COc1ccc(CCNCC(=O)Nc2ccc(C)c(S(=O)(=O)N(C)C)c2)cc1 | -2 | 0 | 0 | -4 | -2 | 68* | -3 | MPTP swell DR=i;MPTP counter DR=74*
COc1ccc(/C=N/Nc2ncnc3c2[nH]c2ccc(C)cc23)c(OC)c1OC | 2 | 0 | -5 | -3 | 11 | 11 | .
COc1ccc(CNC(=S)Nc2ccc(Br)cc2)cc1 | 4 | 0 | 8 | -3 | 5 | 88* | 92*
O=c1cc(-c2ccccc2)nc2c(-c3ccccc3)c(C(F)(F)F)[nH]n12 | 10 | 0 | 4 | -4 | 2 | 64* | 47*
COC(=O)c1ccc(N2CCN(S(=O)(=O)c3ccc(C)cc3)CC2)c([N+](=O)[O-])c1 | -1 | 3 | 17 | -5 | -4 | 56* | 65*
